In article PMC11959959 (Acta Pharmaceutica Sinica. B, 2024):

Key:
B16F10 cells = experiment: Cell uptake assay in B16F10 cells; format: cell-based, murine; conditions: 750 kBq/mL, 5-80 min
[1] = test system: B16F10 tumor-bearing mice; experiment: PET/CT imaging in B16F10 tumor-bearing mice; format: in vivo; conditions: 0.5 and 1 h p.i.
Outline: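 Mice bear s.c. B16F10 allografts (1×10^6 cells, left flank), imaged at tumor volume ≥100 mm³, usually day 10. They receive 200 μCi of tracer in 100 μL normal saline by tail vein. Dynamic micro-PET/CT runs for 1 h from injection, with three mice per tracer. The PEGylated tracer also gets static scans at 0.5, 1, 5, 10 and 24 h. Data are decay-corrected and given as %ID/g.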

[^64Cu]QM-2303: 64Cu-labeled PEGibody from QM-2302 PEGylated with 4-arm PEG (KSSPHSRNSGSGSGSGSGRGDSPC; NOTA conjugated to the N-terminus; thiol group of the C-terminal cysteine linked to 4-arm PEG; labelled with ^64Cu in the cell assays)
cell uptake / percentage of binding to integrin α5β1 (B16F10 cells): greater percentage of binding to integrin α5β1 than [^64Cu]QM-2301 and [^64Cu]QM-2302
kidney accumulation [1]: comparable to that of [^64Cu]QM-2301
